Laboratory results published in ChEMBL document CHEMBL3244104, “New inhibitors of platelet aggregation. 5'-Phosphate, 5'-phosphorothioate, and 5'-O-sulfamoyl derivatives of 2-substituted adenosine analogues” (J Med Chem, 1978).
Activity calls are given as the source filed them. The calls are words filed in the database; no cut-off is given here.

Key:
[1] = Antiplatelet activity in sheep platelet rich plasma assessed as inhibition of ADP-induced platelet aggregation pretreated for 2.5 mins followed by ADP addition by photometric analysis relative to adenosine; type: functional, Ovis aries
In short: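 Sheep PRP (300 000-400 000 platelets/mm³), 37 °C, stirred, Born photometric read-out. Analogue incubated 2.5 min before ADP (final 0.67 μM). Four doses per analogue. Rate taken as initial slope of the aggregation curve. Potency from log dose vs. percent inhibition plots, expressed relative to adenosine run on each PRP batch. Means of at least four determinations.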

[2] = tested on: Platelet; assay: Antiplatelet activity in sheep platelet rich plasma assessed as inhibition of ADP-induced platelet aggregation pretreated for 2.5 mins followed by ADP addition by photometric analysis; type: functional, cell-free; settings: Ovis aries
In short: (§1)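 Citrated sheep blood spun 24 min at 140g to give PRP, diluted with platelet-free plasma (1000g, 10 min) to 300 000-400 000 platelets/mm³. Aggregation read photometrically (Born method) at 37 °C in stirred PRP as light transmission or optical density change. Agents dissolved in saline buffered to pH 7.4 with sodium barbitone. ADP added to 0.67 μM.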

[3] = tested on: Platelet; assay: Antiplatelet activity in sheep platelet rich plasma assessed as inhibition of serotonin-induced platelet aggregation pretreated for 1 min followed by serotonin addition by photometric analysis; type: functional, cell-free; settings: Ovis aries
In short: (§2)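 Serotonin-induced aggregation in sheep PRP adjusted to 300 000-400 000 platelets/mm³, measured at 37 °C by Born photometry in stirred samples. Inhibitor given 1 min before serotonin, with serotonin final 1.6 μM. Agents dissolved in barbitone-buffered saline, pH 7.4.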

[4] = tested on: Rattus norvegicus; assay: Toxicity in anesthetized rat assessed as hypotensive potency up to 2.5 umol/kg, iv relative to adenosine; type: organism-based; settings: in vivo
[5] = tested on: Platelet; assay: Antiplatelet activity in sheep platelet rich plasma assessed as inhibition of ADP-induced platelet aggregation at 3.75 uM pretreated for 1 min followed by ADP addition by photometric analysis; settings: Ovis aries
[6] = tested on: Rattus norvegicus; assay: Cardiotoxicity in anesthetized rat assessed as effect on heart rate up to 2.5 umol/kg, iv; type: toxicity, organism-based; settings: in vivo
[7] = tested on: Platelet; assay: Antiplatelet activity in sheep platelet rich plasma assessed as inhibition of ADP-induced platelet aggregation at 100 uM pretreated for 1 min followed by ADP addition by photometric analysis; type: functional, cell-free; settings: Ovis aries; in short: as §1
[8] = tested on: Platelet; assay: Antiplatelet activity in sheep platelet rich plasma assessed as inhibition of serotonin-induced platelet aggregation at 200 uM pretreated for 1 min followed by serotonin addition by photometric analysis; type: functional, cell-free; settings: Ovis aries; in short: as §2
[9] = Stimulation of platelet aggregation in sheep platelet rich plasma at 100 uM pretreated for 1 min followed by ADP addition by photometric analysis; type: ADME, cell-free, Ovis aries; in short: as §1
[10] = tested on: Platelet; assay: Antiplatelet activity in sheep platelet rich plasma assessed as inhibition of ADP-induced platelet aggregation up to 300 uM pretreated for 2.5 mins followed by ADP addition by photometric analysis; type: functional, cell-free; settings: Ovis aries; in short: as §1
[11] = tested on: Platelet; assay: Antiplatelet activity in sheep platelet rich plasma assessed as inhibition of serotonin-induced platelet aggregation at 100 uM pretreated for 1 min followed by serotonin addition by photometric analysis; type: functional, cell-free; settings: Ovis aries; in short: as §2

Structure (SMILES)	fold change (FC) [1]	inhibition [2]	inhibition [3]	also measured
CCOc1nc(N)c2ncn([C@@H]3O[C@H](COP(=O)(O)O)[C@@H](O)[C@H]3O)c2n1	0.103	Dose-dependent effect	inactive	–
CCSc1nc(N)c2ncn([C@@H]3O[C@H](COP(=O)(O)O)[C@@H](O)[C@H]3O)c2n1	5.2	Dose-dependent effect	inactive	Activity [4]: < 1%; inhibition [5]: Active; Activity [6]: Non-toxic
Nc1nc(Cl)nc2c1ncn2[C@@H]1O[C@H](COP(=O)(O)O)[C@@H](O)[C@H]1O	0.12	Dose-dependent effect	inactive	–
Nc1nc(C(F)(F)F)nc2c1ncn2[C@@H]1O[C@H](COP(=O)(O)O)[C@@H](O)[C@H]1O	0.22	Dose-dependent effect	inactive	–
CSc1nc(N)c2ncn([C@@H]3O[C@H](COS(N)(=O)=O)[C@@H](O)[C@H]3O)c2n1	–	–	–	inhibition [7]: Active; inhibition [8]: Active
CNc1nc(Cl)nc2c1ncn2[C@@H]1O[C@H](COP(=O)(O)O)[C@@H](O)[C@H]1O	0.12	Dose-dependent effect	inactive	–
CSc1nc(N)c2ncn([C@@H]3O[C@H](COP(=O)(O)O)[C@@H](O)[C@H]3O)c2n1	2.41	Dose-dependent effect	inactive	Activity [4]: < 1%; Activity [6]: Non-toxic
CNc1nc(N)c2ncn([C@@H]3O[C@H](COP(=O)(O)O)[C@@H](O)[C@H]3O)c2n1	0.027	Dose-dependent effect	inactive	–
Nc1ncnc2c1ncn2[C@@H]1O[C@H](COP(O)(O)=S)[C@@H](O)[C@H]1O	0.04	–	inactive	–
CCSc1nc(N)c2ncn([C@@H]3O[C@H](COP(O)(O)=S)[C@@H](O)[C@H]3O)c2n1.N.N	13.4	–	inactive	Activity [4]: < 1%; inhibition [5]: Active; Activity [6]: Non-toxic
N.N.Nc1nc(Cl)nc2c1ncn2[C@@H]1O[C@H](COP(O)(O)=S)[C@@H](O)[C@H]1O	0.44	–	inactive	–
Nc1nc(Cl)nc2c1ncn2[C@@H]1O[C@H](COS(N)(=O)=O)[C@@H](O)[C@H]1O	–	–	–	Activity [9]: Toxic; inhibition [10]: inactive; inhibition [11]: Active
COc1nc(N)c2ncn([C@@H]3O[C@H](COP(=O)(O)O)[C@@H](O)[C@H]3O)c2n1	0.034	Dose-dependent effect	inactive	–
Nc1ncnc2c1ncn2[C@@H]1O[C@H](CO)[C@@H](O)[C@H]1O	–	–	–	inhibition [5]: Active
CSc1nc(N)c2ncn([C@@H]3O[C@H](COP(O)(O)=S)[C@@H](O)[C@H]3O)c2n1.N.N	4	–	inactive	Activity [4]: < 1%; Activity [6]: Non-toxic
Nc1ncnc2c1ncn2[C@@H]1O[C@H](COP(=O)(O)O)[C@@H](O)[C@H]1O [ADENOSINE PHOSPHATE]	0.12	Dose-dependent effect	inactive	–
CCNc1nc(N)c2ncn([C@@H]3O[C@H](COP(=O)(O)O)[C@@H](O)[C@H]3O)c2n1	0.027	Dose-dependent effect	inactive	–
Nc1ncnc2c1ncn2[C@@H]1O[C@H](COS(N)(=O)=O)[C@@H](O)[C@H]1O	–	–	–	Activity [9]: Toxic; inhibition [8]: Active; inhibition [10]: inactive
CNc1nc(SC)nc2c1ncn2[C@@H]1O[C@H](COP(=O)(O)O)[C@@H](O)[C@H]1O	0.46	Dose-dependent effect	inactive	–
